sPLA2-III inh: Inhibits HGIII-sPLA2 liposome hydrolysis, primary screen; QFRET BODIPY PC-A2 liposome hydrolysis, fluorescence; 370,000 compounds, 0.56% hits; Q9NZ20; AID 743126; inhibition, % at 12.2 µM;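 active = inhibition above mean plus 3 SD of compounds lying within the high and low control bounds, cut at about 19% in these data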
Target sequence (Q9NZ20 whole entry, looked up): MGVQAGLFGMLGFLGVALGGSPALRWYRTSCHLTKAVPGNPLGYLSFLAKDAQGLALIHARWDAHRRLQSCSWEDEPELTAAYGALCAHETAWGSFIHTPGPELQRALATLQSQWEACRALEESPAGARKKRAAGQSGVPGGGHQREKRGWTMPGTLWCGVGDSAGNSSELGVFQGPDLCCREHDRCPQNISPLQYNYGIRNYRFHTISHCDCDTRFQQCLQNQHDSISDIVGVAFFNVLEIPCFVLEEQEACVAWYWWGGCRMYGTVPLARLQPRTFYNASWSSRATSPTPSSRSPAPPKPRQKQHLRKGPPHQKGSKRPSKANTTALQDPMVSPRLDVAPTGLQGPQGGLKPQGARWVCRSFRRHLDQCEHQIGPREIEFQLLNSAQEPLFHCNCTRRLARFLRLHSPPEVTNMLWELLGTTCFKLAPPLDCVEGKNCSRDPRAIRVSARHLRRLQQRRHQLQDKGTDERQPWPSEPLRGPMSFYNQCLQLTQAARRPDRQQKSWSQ
Arrestin-AP2 inh: human beta-arrestin and AP2 interaction inhibition; FITC-arrestin peptide / GST-AP2 beads, flow cytometry; AP2 beta2 appendage carries R879A mutation; inhibition, % at 10 µM; 340,000 compounds, 0.31% hits; AID 504490;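 active = inhibition above a set limit, near 3 SD of compounds lacking own fluorescence, cut at about 54% in these data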
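Test system: GST-tagged AP2 beta2-adaptin appendage (R879A) on 4 µm glutathione beads; also added: fluorescein-tagged arrestin peptide at 50 nM final; timing: 12 min plus 1 h, RT; signal: flow cytometry, FL1 (488/535 nm); read-out: percent drop in bead-associated FITC signal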
NRP1-CendR mod: modulators of CendR peptide binding to human neuropilin-1; O14786; FAM-RPARPAR peptide binding to NRP-1, fluorescence polarization; inhibition, % at 25 µM; 360,000 compounds, 0.85% hits; AID 602438;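 active = inhibition or corrected inhibition above about 18%, plus a signal ratio from 0.5 to 1.5, limit read from the data, passing the limit was not always enough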
PfM18AAP inh-1: blocks P. falciparum M18 aspartyl aminopeptidase; recombinant PfM18AAP, H-Glu-NHMec fluorogenic cleavage; inhibition, % at 7.35 µM; 290,000 compounds, 1.2% hits;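 active = inhibition above the campaign mean inhibition over all tested compounds plus 3 SD, cut at about 28% in these data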
HTR2A ag: activates the mouse 5-HT2A serotonin receptor | activation, % at 7.6 µM | CHO-K1 mHTR2A beta-arrestin complementation, luminescence; percent of 30 µM serotonin response | AID 624169 | 360,000 compounds, 0.66% hits;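 active = activation above a run cutoff, the mean activation of all tested compounds plus 3 SD, cut at about 14% in these data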
Hep lipid drop: modulators of hepatic lipid droplet formation | 240,000 compounds, 0.4% hits | AML12 mouse hepatocytes, oleate lipid droplets, BODIPY imaging | inhibition, % at 6.5 µM | AID 1656;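 active = lipid droplet intensity inhibited by at least 50%, with more than 500 cells counted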
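Test system: AML12 mouse liver cells; schedule: overnight exposure; technique: high-content imaging of BODIPY-stained droplets and DAPI nuclei; read-out: % inhibition of corrected integrated BODIPY droplet signal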
PfM18AAP inh-2: confirmation of Plasmodium falciparum M18 aspartyl aminopeptidase inhibitors. shares compounds with PfM18AAP inh-1. 2,400 compounds, 28% hits. recombinant PfM18AAP, H-Glu-NHMec fluorogenic cleavage. inhibition, % at 7.35 µM;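 active = mean inhibition over replicate wells above the hit cutoff set for the earlier primary screen, cut at about 29% in these data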
CTSL1 confirm: Cathepsin L (human) inhibition, confirmation. shares compounds with PfM18AAP inh-1. purified cathepsin L1, Z-Leu-Arg-MCA fluorescence. inhibition, % at 5.96 µM. 2,400 tested, under 10 active. AID 2178;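 active = average inhibition across replicates above the hit cutoff set in the earlier primary screen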
A number is an active result; i = inactive; nt = no result shown. This is a sample that favours compounds with a hit; in the whole collection about 3.3% have one here.

SMILES	sPLA2-III inh	Arrestin-AP2 inh	NRP1-CendR mod	PfM18AAP inh-1	HTR2A ag	Hep lipid drop	PfM18AAP inh-2	CTSL1 confirm
Cc1cc(C)c(S(=O)(=O)N2CCN(S(=O)(=O)N3CCOCC3)CC2)c(C)c1	i	i	i	i	i	i	nt	nt
Cc1ccc(-n2c(N)c(C(=O)N3CCN(C)CC3)sc2=S)cc1	i	i	i	59	i	i	i	i
CC(O)CCC(=O)NNC1=CC(=O)CC(C)(C)C1 (stereo not given)	nt	nt	nt	i	nt	i	nt	nt
C=CCN1C(=O)[C@@H](CC(=O)NCc2ccc(C)o2)[C@]2(C(=O)OCC)CCCCC/C=C/12	i	nt	nt	nt	nt	nt	nt	nt
Cn1c(CSc2nc3ccccc3s2)nc2ccccc21	i	i	i	i	i	i	nt	nt
CCCCNC(=O)C1CCCN1C(=O)Nc1ccc(Cl)cc1 (stereo not given)	i	nt	nt	nt	nt	nt	nt	nt
COc1ccccc1NC(=O)c1ccccc1C(=O)O	i	i	i	i	i	i	nt	nt
Cc1cc(NC(=O)CC#N)n(-c2nc3ccccc3[nH]2)n1	i	i	i	i	i	i	nt	nt
NS(=O)(=O)c1ccc(OCCCN2CCC(C(O)(c3ccccc3)c3ccccc3)CC2)cc1	i	nt	nt	nt	nt	nt	nt	nt
COc1ccc(C(=O)CC(=O)C(=O)Nc2cc(C)ccc2C)cc1	i	i	i	i	i	nt	nt	nt
Cc1cc2c(C)nc(N/N=C/c3ccc(F)cc3)nc2o1	i	i	i	46	i	i	i	i
CC1CCC(C(C)C)C2=C1C(C#N)(C#N)C(C#N)(C#N)C(c1ccccc1)N2 (stereo not given)	i	i	i	35.8	i	nt	i	i
O=C(C(=O)N1CCN(S(=O)(=O)c2cccc(C(F)(F)F)c2)CC1)c1cccc(C(F)(F)F)c1	i	nt	nt	nt	nt	nt	nt	nt
Cc1sc2nc(SCC(=O)c3ccc(O)c(O)c3)n(C)c(=O)c2c1C	i	nt	nt	nt	nt	nt	nt	nt
CC(C)(c1ccccc1)c1ccc(OCCCN2CCNCC2)cc1	i	i	i	i	i	i	nt	nt
COc1ccc(/C=N\NC(=O)CN2CCN(Cc3ccccc3)CC2)cc1OCc1ccccc1	i	nt	nt	nt	nt	nt	nt	nt
O=C(Nc1ccccc1C(=O)Nc1ccccc1C(=O)O)c1ccccc1	i	i	i	i	i	nt	nt	nt
CCOC(=O)N1CCc2c(sc(N)c2C#N)C1	i	i	nt	39	nt	i	i	i
CCNC(=O)C1(C)CCN(C(=O)c2ccccc2C(F)(F)F)C1 (stereo not given)	i	nt	i	nt	i	nt	nt	nt
Cc1ccc(-c2nc(C3CCCN(S(=O)(=O)c4ccccc4)C3)no2)cc1 (stereo not given)	i	nt	nt	nt	nt	nt	nt	nt
CCOCCC(=O)Nc1ccc2c(c1)c(=O)n(C)n2CC=C(C)C	i	nt	i	nt	i	nt	nt	nt
O=S(=O)(Nn1cnnc1)c1ccccc1Cl	i	i	i	36.5	i	i	42.7	i
Oc1ccc(-c2csc(Nc3ccccn3)n2)c(O)c1	i	i	i	34	i	i	i	i
Cc1cc(N(C)N)nc(NC(=O)NS(=O)(=O)c2ccccc2Cl)n1	i	i	i	57	i	i	50	i
Oc1ccc(/C=N/N2CCN(C3c4ccccc4-c4ccccc43)CC2)cc1O	i	i	i	50.5	i	i	35.6	i
SMILES	sPLA2-III inh	Arrestin-AP2 inh	NRP1-CendR mod	PfM18AAP inh-1	HTR2A ag	Hep lipid drop	PfM18AAP inh-2	CTSL1 confirm
O=C(Nc1nc2ncccn2c1-c1ccc(C(F)(F)F)cc1)c1ccc(F)cc1	i	nt	nt	nt	nt	nt	nt	nt
Cc1ccc(S(=O)(=O)Nc2ccc(S(=O)(=O)Nc3cc(C)nc(C)n3)cc2)cc1	i	i	i	i	i	i	nt	nt
Cc1ccc(S(=O)(=O)Nc2cc(Cl)c(O)c3ncccc23)cc1	i	i	i	39	i	i	i	i
Oc1ccc(N2CCN(CC(O)c3ccccc3)CC2)cc1 (stereo not given)	i	i	i	51	i	i	i	i
Nc1nonc1-n1nnc(C(=O)N/N=C/c2cccc(F)c2)c1-c1ccccc1	i	i	i	i	i	i	nt	nt
COc1ccc(C(=O)NNC2=CC(=O)CC(C)(C)C2)cc1OC	i	i	i	40.0	i	i	i	i
NC(=S)Nc1cccc2cccnc12	i	i	i	32	i	nt	i	i
CCC(=O)/C=C1/Sc2ccccc2N1CC	i	i	i	53.6	i	i	i	i
CCC(C)c1ccc(O)c(N)c1 (stereo not given)	i	i	i	64	i	nt	69	i
NS(=O)(=O)c1ccc(NC(=S)N2CCN(C(=O)C3CCCO3)CC2)cc1 (stereo not given)	nt	i	i	47	i	i	i	i
COc1ccc(Nc2nc3c([nH]2)c(=O)[nH]c(=O)n3C)cc1	i	i	i	35	i	i	i	i
COc1cc(CNc2ccc(N3CCCCC3)cc2)ccc1OCC(=O)NC(C)(C)C	i	i	i	43.0	i	i	i	i
O=c1c2cn[nH]c2[nH]c(=S)n1-c1ccccc1	i	i	i	i	i	i	nt	nt
Cc1ccc(NC(=S)NNC(=S)Nc2ccc(C)cc2)cc1	i	i	i	nt	i	nt	nt	nt
CCOC(=O)c1sc(N/N=C/c2cc(Br)c(O)c(OC)c2)nc1C	i	i	i	37	i	i	i	i
S=c1[nH]c(-c2ccccc2)cn1/N=C/c1cccnc1	i	i	i	62.0	i	i	56.6	i
O=C(Nc1ccc(N2CCN(C(=O)c3ccccc3F)CC2)cc1)c1ncn[nH]1	i	i	i	39	i	i	i	i
CC1Sc2ccc(C(=O)O)cc2NC1=O (stereo not given)	i	i	i	44	i	i	i	i
O=S(=O)(NNc1ccc(F)cc1F)c1cccc(Cl)c1	i	i	i	36.1	i	i	i	i
COc1ccc(S(=O)(=O)NC(C)C(=O)NCc2ccncc2)cc1C (stereo not given)	i	i	i	i	i	i	nt	nt
C=CCc1c(C)[nH]c2c(OC)cccc2c1=S	i	i	i	38.5	i	i	i	i
CCOC(=O)C(=O)Nc1cc(C)nn1-c1nc2ccccc2[nH]1	i	i	i	i	i	i	nt	nt
CC(C)[C@H](NC(=O)c1ccco1)C(=O)N1CCC[C@H]1C(=O)NCc1ccccc1	i	nt	nt	nt	nt	nt	nt	nt
FC(F)(F)c1ccccc1Cc1c(-c2ccco2)nc2c3ccccc3ccn12	i	nt	nt	nt	nt	nt	nt	nt
Nc1c(S(=O)(=O)c2cccc(Cl)c2)c2nc3ccccc3nc2n1/N=C/c1ccc(O)c(O)c1	nt	nt	nt	43.8	nt	nt	i	i
COc1ccc(C(=O)NNC(=O)Nc2ccc(C)cc2)cc1	i	i	i	45	i	i	i	i
COc1ccccc1/C=N/NC(=O)CC(=O)NCc1cccnc1	i	i	i	i	i	i	nt	nt
COc1ccc(/C=N/Nc2ncnc(Cl)c2N)cc1OC	i	i	i	35.2	i	i	i	i
